Screening data: PubChem, Broad Institute
A selection: hits, their analogues and other compounds. The true share with any hit is near 3.1%.
DENV2 CPE rescue: inhibitors of DENV2 cytopathic effect, primary screen, cell-based, plate reader, single concentration. hit rate 1.7% among 350,000. DENV2-infected cells, cytopathic effect rescue. CPE inhibition, % at 9.99 µM. AID 651640, 2012; in the data active means CPE inhibition above about 20%, passing the limit was not always enough; inconclusive means no clear call, values can overlap the other calls; tested in BHK-21 cells
miR-122 sensor: miR-122 Renilla sensor signal increase in Huh7, primary screen, miR-122 inhibitor project, cell-based, single point, plate reader; Huh7 miR-122 Renilla luciferase sensor, 48 h; neutral wells = 0, positive control = 100; activation (reporter increase), % at 12.5 µM; hit rate 0.3% among 340,000;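 active means mean replicate activation score at least 90 and every replicate individually at or above 90; inconclusive means only one of the two criteria met; inactive means neither criterion met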;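 further: higher luciferase means less miR-122 activity so hits act as miR-122 inhibitors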
Cneo AK release: Cryptococcus neoformans cell lysis inducers, primary screen, AK release luminescence, single concentration. C. neoformans lysis, adenylate kinase release luminescence, 4 h; normalised: neutral wells 0, clomiphene wells 100. lysis activity, % at 15 µM. hit rate 0.2% among 360,000;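 active means mean lysis activity across replicates of at least 80%, whatever share of replicates individually reach that level; inactive means mean lysis activity below 80%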
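Signal: Adenylate kinase release luminescence | Assay system: Log-phase Cryptococcus neoformans yeast cells | Input: Cells at 5 × 10^6 per mL | Buffer or medium: Fresh YPD growth medium | Compound: Single dose | Schedule: Static 4 h at 37 °C with compound, 1 h detection | Controls: Clomiphene | Read-out: Luminescence rise reflecting yeast cell lysis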
E-sel inducer: E-selectin induction in HUVECs, primary screen, imaging, HUVEC, immunofluorescence imaging, single point; normalized: neutral wells 0, TNF-alpha wells 100; P16581; hit rate 0.37% among 260,000; activation, % at 7.58 µM; AID 686992, 2013;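 active means mean E-selectin-positive cell signal at least 10% of the positive control, reached in at least 60% of replicates, without over 20% cell loss; inconclusive means no rule given, readout overlaps actives, possibly toxicity-flagged; inactive means the rest, including those meeting only one limit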
Target sequence (P16581 whole entry, looked up): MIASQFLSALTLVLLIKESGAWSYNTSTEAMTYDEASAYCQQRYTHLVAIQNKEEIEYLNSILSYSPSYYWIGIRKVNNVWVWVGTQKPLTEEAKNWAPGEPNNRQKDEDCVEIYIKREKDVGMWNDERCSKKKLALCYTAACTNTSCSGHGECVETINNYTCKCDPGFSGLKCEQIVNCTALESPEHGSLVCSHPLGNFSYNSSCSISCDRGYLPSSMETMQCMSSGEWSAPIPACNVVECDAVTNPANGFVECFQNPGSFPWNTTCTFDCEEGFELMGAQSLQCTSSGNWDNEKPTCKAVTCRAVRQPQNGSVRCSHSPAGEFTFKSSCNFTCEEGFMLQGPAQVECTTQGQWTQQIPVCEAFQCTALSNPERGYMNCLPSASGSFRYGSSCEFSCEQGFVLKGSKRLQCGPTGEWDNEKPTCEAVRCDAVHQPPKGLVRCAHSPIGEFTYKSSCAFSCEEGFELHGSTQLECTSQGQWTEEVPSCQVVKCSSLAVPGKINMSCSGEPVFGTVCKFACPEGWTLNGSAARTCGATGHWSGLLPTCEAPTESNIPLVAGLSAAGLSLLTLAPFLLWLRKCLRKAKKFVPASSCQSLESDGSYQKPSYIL
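Test system: HUVEC | Signal: Immunofluorescence imaging | Read-out: Percent E-selectin-positive cells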
rRNA inh HTS: reduced GFP signal of wild-type E. coli, primary screen, bacterial rRNA inhibitor project, GFP/RFP fluorescence, OD600, single point; E. coli WT GFP vs humanized-ribosome RFP mutants, 24 h; hits give low values; DMSO median 0, no signal -100; GFP signal change (wild-type ribosome), % (test concentration not listed); hit rate 1.6% among 350,000;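 active means significant combined selectivity score with lowered wild-type GFP, culture density cut under 30%, mutant RFP and density less affected; inactive means any of these conditions unmet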
Numbers stand for hits; 0 = inactive; ? = inconclusive; - = no result shown; ! = not active in a repeat.

SMILES	DENV2 CPE rescue	miR-122 sensor	Cneo AK release	E-sel inducer	rRNA inh HTS
CC(C)NC(=O)Nc1cccc2c1O[C@@H](CN(C)C(=O)NC(C)C)[C@@H](C)CN([C@@H](C)CO)C2=O	65.9	0	0	0	0
C[C@@H]1CN([C@@H](C)CO)C(=O)c2cc(NC(=O)c3ccccc3)ccc2O[C@@H](C)CCCCO[C@H]1CN(C)C(=O)NC1CCCCC1	0	0	0	0	0
O=C(C[C@H]1CC[C@H](NC(=O)Nc2ccc(C(F)(F)F)cc2)[C@H](CO)O1)NCc1cccc(F)c1	0	-	91	0	0
Cc1ccccc1S(=O)(=O)N1C[C@H](O)COC[C@@H]2O[C@H](CC(=O)NCc3ccccc3Cl)CC[C@H]21	0	0	0	0	0
COc1cccc(-c2ncc3ccccc3c2COC(=O)c2ccc(F)cc2)c1	102	0	0	0	0
COc1ccc(S(=O)(=O)N(CC(C)C)CC(C)C)c2cccnc12	57.1	0	0	0	0
O=C(NC[C@H]1CC[C@@H]2[C@@H](CN2C(=O)CN2CCOCC2)O1)NC1CCCCC1	0	-	-	-	-
Cc1cc(NS(=O)(=O)c2ccc(NC(=O)Cc3ccccc3)cc2)nc(C)n1	0	-	0	-	0
C[C@H]1CN([C@@H](C)CO)C(=O)CCCn2cc(nn2)CO[C@@H]1CN(C)Cc1cccc(C(=O)O)c1	24	0	0	0	0
CC(C)[C@@H]1C(=O)N[C@H](c2ccc3c(c2)OCO3)CC=CC[C@H](C)Oc2ccccc2C(=O)N1C (mixture of isomers)	-	-	-	-	0
Cc1noc(C)c1S(=O)(=O)Nc1ccc2c(c1)C(=O)N([C@H](C)CO)C[C@@H](C)[C@@H](CN(C)Cc1ccc(C(=O)O)cc1)OCCCC[C@@H](C)O2	38.4	0	0	0	0
CC(C)CC#Cc1ccc2c(c1)O[C@@H](CN(C)C(=O)C1CCCCC1)[C@H](C)CN([C@H](C)CO)S2(=O)=O	0	0	0	0	0
C[C@@H]1CN([C@@H](C)CO)C(=O)c2cccc(NC(=O)Nc3ccc(F)cc3)c2O[C@H]1CN(C)C(=O)Nc1ccc2c(c1)OCO2	0	0	0	0	0
CC1CC(C)CN(C(=O)c2nn(C)c3c2CS(=O)(=O)c2ccccc2-3)C1 (stereo not drawn)	0	0	0	95	0
CCN1[C@@H]2c3ccc(-c4ccc(F)cc4)c(=O)n3C[C@@H]2[C@@H](CO)[C@@H]1C(=O)NC1CCC1	0	-	-	0	0
Nc1c2ccccc2nc2ccccc12	0	0	0	0	-43!
Cc1ccc(CN2CCN(C(=O)c3cccc4ccccc34)CC2)cc1	0	0	0	0	0
O=C(C[C@@H]1CC[C@@H]2[C@H](COC[C@@H](O)CN2S(=O)(=O)c2ccccc2)O1)NCc1ccc(-c2ccccc2)cc1	0	0	0	0	0
Nc1nn2c(-c3ccccc3)cc(=O)[nH]c2c1N=Nc1ccc(Br)cc1	0	-	-	0	-28.6
COc1ccc(-c2csc(NC(=O)CCNC(=O)c3ccco3)n2)cc1	0	0	0	0	0
O=C(C[C@H]1CC[C@@H]2NC[C@H](O)COC[C@H]2O1)NCCc1ccccc1	24.9	0	0	0	0
CNC(=S)N(CCc1cccc(C)c1)Cc1cc2cc(OC)c(OC)cc2[nH]c1=O	0	-	-	0	0
CCC(=O)N[C@@H]1C=C[C@@H](CC(=O)NCC2CC2)O[C@@H]1CO	0	-	-	0	0
O=C(c1cccc(F)c1)N1CCCCN2[C@@H](CO)[C@H](c3ccc(-c4ccncc4)cc3)[C@@H]2C1	0	0	112.2	0	0
COc1ccc(CN(C)C[C@@H]2OCCCC[C@@H](C)Oc3ccc(NS(=O)(=O)c4ccc(Cl)cc4)cc3C(=O)N([C@@H](C)CO)C[C@H]2C)cc1	34.1	0	0	-	0
SMILES	DENV2 CPE rescue	miR-122 sensor	Cneo AK release	E-sel inducer	rRNA inh HTS
COc1cc2cc(CCCOC(=O)c3cc(OC)c(OC)c(OC)c3)oc(=O)c2cc1OC	0	0	0	0	0
Cc1cccc(N(C)c2cc(C)nc3nc(C)nn23)c1	29	0	0	0	0
CSCCC(NC(=O)c1ccco1)C(=O)NCC1CCCO1 (stereo not drawn)	67	0	0	0	0
CCOc1cc(/C=C(\CC(=O)O)c2nc3ccccc3s2)ccc1OCC(=O)Nc1cccc(C(F)(F)F)c1	0	-	0	0	0
CC(C)NC(=O)N(C)C[C@H]1Oc2ccc(NC(=O)CCC(F)(F)F)cc2CC(=O)N([C@@H](C)CO)C[C@H]1C	0	0	0	55	0
CN1C(=O)c2cc(NC(=O)c3ccc(Cl)cc3)ccc2OC[C@@H]2O[C@H](CC(=O)O)CC[C@@H]21	-	0	0	0	0
